Assays:
[1] = molecular target: T1, NAD-dependent protein deacetylase sirtuin-1 (Homo sapiens) (UniProt Q96EB6); assay: Inhibition of human SIRT1 using fluorogenic ZMAL as substrate at 100 uM incubated for 4 hrs in the presence of beta-NAD+ as cofactor by fluorescence based microplate reader analysis relative to control
T1 sequence (whole entry): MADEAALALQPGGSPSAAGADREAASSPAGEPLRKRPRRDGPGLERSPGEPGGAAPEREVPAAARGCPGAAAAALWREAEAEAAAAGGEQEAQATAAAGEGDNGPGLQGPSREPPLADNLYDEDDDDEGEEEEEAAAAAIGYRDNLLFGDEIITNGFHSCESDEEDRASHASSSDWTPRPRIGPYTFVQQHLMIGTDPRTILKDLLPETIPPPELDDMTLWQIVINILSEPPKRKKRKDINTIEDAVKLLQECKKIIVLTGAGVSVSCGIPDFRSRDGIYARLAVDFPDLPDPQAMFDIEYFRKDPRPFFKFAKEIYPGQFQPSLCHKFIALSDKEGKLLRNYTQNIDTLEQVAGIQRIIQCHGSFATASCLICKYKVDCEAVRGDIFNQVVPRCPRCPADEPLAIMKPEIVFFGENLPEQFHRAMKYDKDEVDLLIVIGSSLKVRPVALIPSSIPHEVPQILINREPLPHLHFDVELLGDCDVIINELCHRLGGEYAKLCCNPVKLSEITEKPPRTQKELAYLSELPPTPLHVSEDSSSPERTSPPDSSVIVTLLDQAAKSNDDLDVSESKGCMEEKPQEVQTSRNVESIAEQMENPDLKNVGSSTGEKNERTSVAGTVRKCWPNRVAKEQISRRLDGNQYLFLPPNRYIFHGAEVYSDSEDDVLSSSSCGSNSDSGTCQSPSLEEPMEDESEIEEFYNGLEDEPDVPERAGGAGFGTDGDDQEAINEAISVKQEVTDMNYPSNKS
How it was run: (§1)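 Recombinant SIRT1, SIRT2 or SIRT3 (0.5 U) in 50 mM Tris/HCl, 137 mM NaCl, 2.7 mM KCl with ZMAL 10.5 μM, β-NAD+ 500 μM and 8.3% (v/v) DMSO (final), plus compound; 4 h at 37 °C with shaking. Trypsin stop solution containing 8 mM nicotinamide added, 20 min at 37 °C, then fluorescence read. Single concentrations tested first; IC50 only for near-complete inhibitors; means of 3 experiments.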

[2] = molecular target: T2, SIRT2 (NAD-dependent protein deacetylase sirtuin-2) (Homo sapiens, UniProt Q8IXJ6); assay: Chemical stability of the compound in sirtuin assay buffer at pH 8.0 assessed as human SIRT2 mediated nicotinamide cleavage measured upto 4 hrs in the presence of ZMAL substrate by HPLC analysis; format: ADME; details: pH 8, probe ZMAL substrate, read-out: Activity
T2 sequence (Q8IXJ6 whole entry): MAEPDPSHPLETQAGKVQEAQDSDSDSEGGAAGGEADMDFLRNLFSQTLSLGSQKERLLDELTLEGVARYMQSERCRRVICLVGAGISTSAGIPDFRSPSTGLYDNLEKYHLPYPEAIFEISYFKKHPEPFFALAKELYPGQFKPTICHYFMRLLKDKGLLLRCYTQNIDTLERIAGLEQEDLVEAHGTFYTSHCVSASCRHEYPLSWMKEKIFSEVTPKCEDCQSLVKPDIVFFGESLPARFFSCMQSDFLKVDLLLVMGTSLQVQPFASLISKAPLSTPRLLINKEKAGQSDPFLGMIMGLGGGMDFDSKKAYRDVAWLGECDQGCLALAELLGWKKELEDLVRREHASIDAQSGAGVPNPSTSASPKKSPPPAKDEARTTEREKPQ

[3] = Chemical stability of the compound in sirtuin assay buffer at pH 8.0 assessed as nicotinamide cleavage measured every 30 mins for 4 hrs by HPLC analysis; format: physicochemical; details: read-out: Activity
[4] = molecular target: T3, NAD-dependent protein deacetylase sirtuin-3, mitochondrial (Homo sapiens) (UniProt Q9NTG7); assay: Inhibition of human SIRT3 using fluorogenic ZMAL as substrate at 250 uM incubated for 4 hrs in the presence of beta-NAD+ as cofactor by fluorescence based microplate reader analysis relative to control; how it was run: as §1
T3 sequence (whole entry): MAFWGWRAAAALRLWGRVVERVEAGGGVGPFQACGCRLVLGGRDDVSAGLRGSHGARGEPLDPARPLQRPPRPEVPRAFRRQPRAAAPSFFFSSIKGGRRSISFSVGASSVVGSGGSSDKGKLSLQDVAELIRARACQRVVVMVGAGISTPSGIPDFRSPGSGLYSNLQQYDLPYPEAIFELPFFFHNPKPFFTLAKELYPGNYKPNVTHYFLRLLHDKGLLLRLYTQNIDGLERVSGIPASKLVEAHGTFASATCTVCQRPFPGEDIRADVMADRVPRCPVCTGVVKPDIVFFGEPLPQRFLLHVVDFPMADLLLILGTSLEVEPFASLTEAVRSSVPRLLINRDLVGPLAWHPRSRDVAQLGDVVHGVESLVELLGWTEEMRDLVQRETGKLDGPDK

[5] = molecular target: T4, NAD-dependent protein deacetylase sirtuin-2 (Homo sapiens, UniProt Q8IXJ6); assay: Inhibition of human SIRT2 using fluorogenic ZMAL as substrate incubated for 4 hrs in the presence of beta-NAD+ as cofactor by fluorescence based microplate reader analysis; how it was run: as §1
T4 sequence (Q8IXJ6 whole entry): T2 sequence (Q8IXJ6 whole entry)

[6] = system: Photorhabdus luminescens; assay: Displacement of [32P]NAD+ from Photorhabdus luminescens TccC3hvr ART domain assessed as inhibition of ADP-ribosylation of alpha-skeletal muscle actin preincubated for 15 mins followed by TccC3hvr addition and measured after 6 mins by SDS-PAGE based autoradiography; details: dose 10-100 µM, time 21.0 min, DDE = dose-dependent effect
How it was run: (§2)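 α-Skeletal muscle actin 1 μM with 1 μM NAD+ plus [32P]NAD+ (0.5 μCi per sample) in G buffer (5 mM Tris-HCl, 0.2 mM CaCl2, 0.2 mM ATP, 0.5 mM DTT, pH 8.0). Compound (10, 30 or 100 μM) preincubated 15 min at 21 °C, then 70 nM TccC3hvr ART domain added; 6 min at 21 °C, stopped with SDS Laemmli buffer. SDS-PAGE (12.5%), autoradiography; % inhibition versus control.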

[7] = system: Photorhabdus luminescens; assay: Displacement of [32P]NAD+ from Photorhabdus luminescens TccC3hvr ART domain assessed as inhibition of ADP-ribosylation of alpha-skeletal muscle actin at 100 uM preincubated for 15 mins followed by TccC3hvr addition and measured after 6 mins by SDS-PAGE based autoradiography; details: time 21.0 min; how it was run: as §2
[8] = molecular target: T3, NAD-dependent protein deacetylase sirtuin-3, mitochondrial (Homo sapiens); assay: Inhibition of human SIRT3 using fluorogenic ZMAL as substrate at 100 uM incubated for 4 hrs in the presence of beta-NAD+ as cofactor by fluorescence based microplate reader analysis relative to control; how it was run: as §1
[9] = molecular target: T1, NAD-dependent protein deacetylase sirtuin-1 (Homo sapiens); assay: Inhibition of human SIRT1 using fluorogenic ZMAL as substrate at 250 uM incubated for 4 hrs in the presence of beta-NAD+ as cofactor by fluorescence based microplate reader analysis relative to control; how it was run: as §1
[10] = Chemical stability of the compound in sirtuin assay buffer at pH 8.0 assessed as nicotinamide cleavage measured every 60 mins for 4 hrs by HPLC analysis; format: physicochemical; details: read-out: Activity
[11] = molecular target: T5, NAD-dependent protein deacetylase sirtuin-2 (Homo sapiens) (UniProt Q8IXJ6); assay: Inhibition of human SIRT2 using fluorogenic ZMAL as substrate at 250 uM incubated for 4 hrs in the presence of beta-NAD+ as cofactor by fluorescence based microplate reader analysis relative to control; how it was run: as §1
T5 sequence (whole entry): T2 sequence (Q8IXJ6 whole entry)

[12] = molecular target: T6, NAD-dependent protein deacetylase sirtuin-1 (Homo sapiens, UniProt Q96EB6); assay: Inhibition of human SIRT1 using fluorogenic ZMAL as substrate incubated for 4 hrs in the presence of beta-NAD+ as cofactor by fluorescence based microplate reader analysis; how it was run: as §1
T6 sequence (Q96EB6 whole entry): T1 sequence (whole entry)

[13] = molecular target: T3, NAD-dependent protein deacetylase sirtuin-3, mitochondrial (Homo sapiens); assay: Inhibition of human SIRT3 using fluorogenic ZMAL as substrate at 1 mM incubated for 4 hrs in the presence of beta-NAD+ as cofactor by fluorescence based microplate reader analysis relative to control; how it was run: as §1

| inhibition [1] [%] | metabolised at 4 h [2] [%] | degraded at 4 h [3] [%] | inhibition [4] [%] | IC50 [5] [µM] | inhibition [6] | inhibition [7] [%] | inhibition [8] [%] | inhibition [9] [%] | degraded at 4 h [10] [%] | inhibition [11] [%] | IC50 [12] [µM] | inhibition [13] [%] | SMILES |
| --- | --- | --- | --- | --- | --- | --- | --- | --- | --- | --- | --- | --- | --- |
| 18 | 15.1 | 8.4 | 19 | 151 | Dde | 77 | 12 | 65 |  |  |  |  | NC(=O)c1ccc[n+]([C@@H]2O[C@H](COP(=O)(O)OP(=O)(O)OC[C@H]3O[C@@H](n4cnc5c(N)ncnc54)[C@H](O)[C@@H]3O)[C@@H](O)[C@H]2N)c1 |
| 13 | 4.1 |  | 13 | 118 |  |  | 8 | 63 | 4.1 |  |  |  | NC(=O)c1ccc[n+]([C@H]2O[C@H](COP(=O)(O)OP(=O)(O)OC[C@H]3O[C@@H](n4cnc5c(N)ncnc54)[C@H](O)[C@@H]3O)[C@@H](O)[C@H]2N)c1 |
|  |  |  | 34 |  |  |  |  |  |  | 21 |  |  | [N-]=[N+]=N[C@@H]1C([n+]2cccc(C(N)=O)c2)O[C@H](COP(=O)(O)OP(=O)(O)OC[C@H]2O[C@@H](n3cnc4c(N)ncnc43)[C@H](O)[C@@H]2O)[C@H]1O (stereo partly specified) |
|  |  |  |  | 153 |  |  |  |  |  |  | 176 | 47 | NC(=O)c1ccc[n+]([C@@H]2O[C@H](COP(=O)(O)OP(=O)(O)OC[C@H]3O[C@@H](n4cnc5c(N)ncnc54)[C@H](O)[C@@H]3O)[C@@H](O)[C@@H]2N)c1 |

Reference: ChEMBL document CHEMBL5126598, “Defined stereoisomers of 2″-amino NAD+ and their activity against human sirtuins and a bacterial (ADP-ribosyl) transferase” (Bioorg Med Chem, 2022)
